Results pooled from the literature.
Lines come from different studies, so protocols differ.
DRD3: D(3) dopamine receptor (DRD3, Homo sapiens, UniProt P35462)
HDAC5: Histone deacetylase 5 (HDAC5, Homo sapiens, UniProt Q9UQL6)
SLC6A3: Sodium-dependent dopamine transporter (SLC6A3, Homo sapiens, UniProt Q01959)

| SMILES | target | assay | IC50 [nM] |
| --- | --- | --- | --- |
| N=C(N)c1ccc(OCCCCCOc2ccc(C(=N)N)cc2)cc1 | Coagulation factor XI (F11, Homo sapiens, UniProt P03951) | enzyme activity, inhibitor, absorbance | > 100000 |
| CCc1ccc(NS(=O)(=O)c2c(C)[nH]c(C)c2C(=O)N2CCC(F)(F)C2)cc1Cl | DRD3 | G protein activation, antagonist, BRET | 1600 |
| O=C(NO)c1ccc(Cn2cnc3c(Nc4cccc([N+](=O)[O-])c4)ncnc32)cc1 | HDAC5 | enzyme activity, inhibitor | 1140 |
| CN1CCN(c2nc(-c3cc4cc(Br)ccc4oc3=O)cs2)CC1 | Carbonic anhydrase 12 (CA12, Homo sapiens, UniProt O43570) | enzyme activity, inhibitor, absorbance | 2820 |
| Nc1cnccc1Nc1ccc(Cl)c(Cl)c1 | DNA repair nuclease/redox regulator APEX1 (APEX1, Homo sapiens, UniProt P27695) | enzyme activity, inhibitor | > 100000 |
| CSc1ccc(NS(=O)(=O)c2c(C)[nH]c(C)c2C(=O)N2CCC(F)(F)C2)cc1Cl | DRD3 | G protein activation, antagonist, BRET | 6000 |
| CCCN(CCC)S(=O)(=O)c1ccc(C(=O)O)cc1 | Taste receptor type 2 member 16 (TAS2R16, Homo sapiens, UniProt Q9NYV7) | inositol phosphate, antagonist, TR-FRET | 770000 |
| COc1c(Cl)cccc1Nc1c(-c2ccncc2OC[C@@H]2COCCO2)[nH]c2c1C(=O)NCC2 | Discoidin domain-containing receptor 2 (DDR2, Homo sapiens, UniProt Q16832) | cell-free assay, TR-FRET | 53.3 |
| COc1ccc(N(Cc2csc(-c3ccc(C)cc3)n2)C(=O)CCCCCC(=O)NO)cc1 | HDAC5 | enzyme activity, inhibitor | > 10000 |
| Cc1[nH]c(C)c(S(=O)(=O)Nc2ccc(C(F)(F)F)c(Cl)c2)c1C(=O)N1CCCC1 | DRD3 | β-arrestin recruitment, antagonist | 2800 |
| CNc1nc(C#Cc2ccc(Cl)s2)nc2c1ncn2[C@H]1[C@H](O)[C@H](O)[C@]2(CC#N)C[C@H]12 | SLC6A3 | transporter uptake, inhibitor, radiometric | 360 |
| COc1ccc(N(Cc2nc(-c3ccc(F)cc3)cs2)C(=O)CCCCCC(=O)NO)cc1 | HDAC5 | enzyme activity, inhibitor | > 10000 |
| Cc1[nH]c(C)c(C(=O)N2CCC(F)(F)C2)c1C(=O)Nc1ccc(C(F)(F)F)c(Cl)c1 | DRD3 | β-arrestin recruitment, antagonist | 41000 |
| CNc1nc(C#Cc2ccc(Cl)s2)nc2c1ncn2[C@H]1[C@H](O)[C@H](O)[C@]2(C(=O)OC)C[C@H]12 | SLC6A3 | transporter uptake, inhibitor, radiometric | 380 |
| NC(=O)c1nnn(Cc2cc(Cl)c(C(=O)c3ccc(Cl)cc3)c(Cl)c2)c1N | SLC6A3 | transporter uptake, inhibitor | 69 |
| CN(C)C(=O)c1cc2cnc(Nc3ccc(-c4ccc5c(=O)cc(N6CCOCC6)oc5c4)cc3)nc2n1C1CCCC1 | DNA-dependent protein kinase catalytic subunit (PRKDC, Homo sapiens, UniProt P78527) | enzyme activity, inhibitor | 192 |
